Experimental data published in ChEMBL document CHEMBL4689842, “EUbOPEN Chemogenomics Library wave 1” (2021).

Test system: Fibroblast
Test: Multiplex assay against human fibroblast
Assay type: toxicity, cell-based
In short: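 Phenotypes for tubulin, mitochondrial mass and membrane permeability are expressed as per cents of healthy-nucleus cells. Cells were stained live at seeding with Hoechst33342, BioTracker Green Microtubule Cytoskeleton Dye, MitoTracker Red and Annexin V Alexa Fluor 680, then imaged after compound addition on a CQ1 microscope at 37°C and 5% CO2. Machine-learning gating in CellPathfinder separated Hoechst high-intensity objects from normal cells, divided normal cells by nuclear state (healthy, pyknosed, fragmented) and divided pyknosed cells into mitotic or apoptotic.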

[1] = 12 h, 1 µM, compound concentration 1 uM, replicate 1
[2] = 12 h, 1 µM, compound concentration 1 uM, replicate 2
[3] = 12 h, 10 µM, compound concentration 10 uM, replicate 1
[4] = 12 h, 10 µM, compound concentration 10 uM, replicate 2
[5] = 24 h, 1 µM, compound concentration 1 uM, replicate 1
[6] = 24 h, 1 µM, compound concentration 1 uM, replicate 2
[7] = 24 h, 10 µM, compound concentration 10 uM, replicate 1
[8] = 24 h, 10 µM, compound concentration 10 uM, replicate 2

Cc1ccc2nc(NCCN)c3ncc(C)n3c2c1.O=C(O)C(F)(F)F.O=C(O)C(F)(F)F
Population Apoptotic (%) [1]: 78%
Population Fragmented Nuclei (%) [1]: 28%
Population Healthy Nuclei (%) [1]: 60%
Population Hoechst High Intensity Objects (%) [1]: 11%
Population Membrane Permeable-Phenotype (%) [1]: 5%
Population Mitochondria Different-Phenotype (%) [1]: 1%
Population Mitotic Cells (%) [1]: 21%
Population Normal (%) [1]: 88%
Population Tubulin-Different-Phenotype (%) [1]: 3%
Total Cell Count [1]: 243
Population Apoptotic (%) [2]: 50%
Population Fragmented Nuclei (%) [2]: 65%
Population Healthy Nuclei (%) [2]: 23%
Population Hoechst High Intensity Objects (%) [2]: 51%
Population Membrane Permeable-Phenotype (%) [2]: 11%
Population Mitochondria Different-Phenotype (%) [2]: 22%
Population Mitotic Cells (%) [2]: 50%
Population Normal (%) [2]: 48%
Population Pyknosed Nuclei (%) [2]: 10%
Population Tubulin-Different-Phenotype (%) [2]: 11%
Total Cell Count [2]: 78
Population Apoptotic (%) [3]: 76%
Population Fragmented Nuclei (%) [3]: 33%
Population Healthy Nuclei (%) [3]: 52%
Population Hoechst High Intensity Objects (%) [3]: 21%
Population Membrane Permeable-Phenotype (%) [3]: 5%
Population Mitochondria Different-Phenotype (%) [3]: 3%
Population Mitotic Cells (%) [3]: 23%
Population Normal (%) [3]: 78%
Population Pyknosed Nuclei (%) [3]: 13%
Population Tubulin-Different-Phenotype (%) [3]: 11%
Total Cell Count [3]: 309
Population Apoptotic (%) [4]: 66%
Population Fragmented Nuclei (%) [4]: 57%
Population Healthy Nuclei (%) [4]: 26%
Population Hoechst High Intensity Objects (%) [4]: 36%
Population Membrane Permeable-Phenotype (%) [4]: 6%
Population Mitochondria Different-Phenotype (%) [4]: 33%
Population Mitotic Cells (%) [4]: 33%
Population Normal (%) [4]: 63%
Population Pyknosed Nuclei (%) [4]: 15%
Population Tubulin-Different-Phenotype (%) [4]: 46%
Total Cell Count [4]: 90
Population Apoptotic (%) [5]: 64%
Population Fragmented Nuclei (%) [5]: 22%
Population Healthy Nuclei (%) [5]: 59%
Population Hoechst High Intensity Objects (%) [5]: 11%
Population Membrane Permeable-Phenotype (%) [5]: 4%
Population Mitochondria Different-Phenotype (%) [5]: 0%
Population Mitotic Cells (%) [5]: 35%
Population Normal (%) [5]: 88%
Population Pyknosed Nuclei (%) [5]: 17%
Population Tubulin-Different-Phenotype (%) [5]: 2%
Total Cell Count [5]: 253
Population Apoptotic (%) [6]: 66%
Population Fragmented Nuclei (%) [6]: 64%
Population Healthy Nuclei (%) [6]: 27%
Population Hoechst High Intensity Objects (%) [6]: 43%
Population Membrane Permeable-Phenotype (%) [6]: 0%
Population Mitochondria Different-Phenotype (%) [6]: 20%
Population Mitotic Cells (%) [6]: 33%
Population Normal (%) [6]: 56%
Population Pyknosed Nuclei (%) [6]: 8%
Population Tubulin-Different-Phenotype (%) [6]: 0%
Total Cell Count [6]: 65
Population Apoptotic (%) [7]: 81%
Population Fragmented Nuclei (%) [7]: 35%
Population Healthy Nuclei (%) [7]: 50%
Population Hoechst High Intensity Objects (%) [7]: 23%
Population Membrane Permeable-Phenotype (%) [7]: 5%
Population Mitochondria Different-Phenotype (%) [7]: 0%
Population Mitotic Cells (%) [7]: 18%
Population Normal (%) [7]: 76%
Population Pyknosed Nuclei (%) [7]: 13%
Population Tubulin-Different-Phenotype (%) [7]: 3%
Total Cell Count [7]: 370
Population Apoptotic (%) [8]: 77%
Population Fragmented Nuclei (%) [8]: 47%
Population Healthy Nuclei (%) [8]: 35%
Population Hoechst High Intensity Objects (%) [8]: 39%
Population Membrane Permeable-Phenotype (%) [8]: 15%
Population Mitochondria Different-Phenotype (%) [8]: 15%
Population Mitotic Cells (%) [8]: 22%
Population Normal (%) [8]: 60%
Population Pyknosed Nuclei (%) [8]: 16%
Population Tubulin-Different-Phenotype (%) [8]: 52%
Total Cell Count [8]: 88
